# Laboratory results from ChEMBL document CHEMBL1671676, “In vitro activity of nemonoxacin, a novel nonfluorinated quinolone, against 2,440 clinical isolates” (2009).
# Experiments:
# Format in all cases: functional
# Staphylococcus aureus [1] = assay: Antibacterial activity against methicillin-resistant Staphylococcus aureus assessed as percent cumulative susceptible isolates at minimum inhibitory concentration of 8 ug/ml by CLSI broth microdilution method; set-up: scale not given: the % may be the effect or the level left
# Streptococcus pneumoniae [2] = assay: Antibacterial activity against Streptococcus pneumoniae assessed as percent cumulative susceptible isolates at minimum inhibitory concentration of 32 ug/ml by CLSI broth microdilution method; set-up: scale not given: the % may be the effect or the level left
# Method in brief: (§1)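 Clinical isolates tested by CLSI broth microdilution using 96-well panels of doubling drug dilutions in cation-adjusted Mueller-Hinton broth with 5% lysed horse blood. MIC was read from these panels. Panel quality control used CLSI ATCC strains, including S. pneumoniae 49619, S. aureus 29213, E. faecalis 29212 and E. coli 25922. Cumulative percentages of isolates were tabulated at each MIC.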
# Proteus mirabilis [3] = assay: Antibacterial activity against Proteus mirabilis assessed as percent cumulative susceptible isolates at minimum inhibitory concentration of 8 ug/ml by CLSI broth microdilution method; set-up: scale not given: the % may be the effect or the level left
# Streptococcus pneumoniae [4] = assay: Antibacterial activity against Streptococcus pneumoniae assessed as percent cumulative susceptible isolates at minimum inhibitory concentration of 2 ug/ml by CLSI broth microdilution method; set-up: scale not given: the % may be the effect or the level left
# Streptococcus pneumoniae [5] = assay: Antibacterial activity against Streptococcus pneumoniae assessed as percent cumulative susceptible isolates at minimum inhibitory concentration of 1 ug/ml by CLSI broth microdilution method; set-up: scale not given: the % may be the effect or the level left
# Streptococcus pneumoniae [6] = assay: Antibacterial activity against penicillin-resistant Streptococcus pneumoniae assessed as percent cumulative susceptible isolates at minimum inhibitory concentration of 1 ug/ml by CLSI broth microdilution method; set-up: scale not given: the % may be the effect or the level left
# Streptococcus pneumoniae [7] = assay: Antibacterial activity against penicillin-resistant Streptococcus pneumoniae assessed as percent cumulative susceptible isolates at minimum inhibitory concentration of 0.5 ug/ml by CLSI broth microdilution method; set-up: scale not given: the % may be the effect or the level left
# Streptococcus pneumoniae [8] = assay: Antibacterial activity against Streptococcus pneumoniae by CLSI M7-A7 broth microdilution method
# Method in brief: (§2)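 Broth microdilution per CLSI guidelines on clinical isolates, using panels of doubling drug dilutions in cation-adjusted Mueller-Hinton broth with 5% lysed horse blood. MIC read per CLSI, and cumulative percentage of isolates inhibited at each concentration tabulated.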
# Staphylococcus aureus [9] = assay: Antibacterial activity against methicillin-resistant Staphylococcus aureus assessed as percent cumulative susceptible isolates at minimum inhibitory concentration of 0.5 ug/ml by CLSI broth microdilution method; set-up: scale not given: the % may be the effect or the level left
# Staphylococcus aureus [10] = assay: Antibacterial activity against hospital-associated methicillin-resistant Staphylococcus aureus by CLSI M7-A7 broth microdilution method; method in brief: as §1
# [11] = test system: Staphylococcus epidermidis; assay: Antibacterial activity against methicillin-resistant Staphylococcus epidermidis assessed as percent cumulative susceptible isolates at minimum inhibitory concentration of […] by CLSI broth microdilution method; set-up: scale not given: the % may be the effect or the level left
# Klebsiella pneumoniae [12] = assay: Antibacterial activity against Klebsiella pneumoniae assessed as percent cumulative susceptible isolates at minimum inhibitory concentration of 0.03 ug/ml by CLSI broth microdilution method; set-up: scale not given: the % may be the effect or the level left
# Enterococcus faecium = assay: Antibacterial activity against Enterococcus faecium assessed as percent cumulative susceptible isolates at minimum inhibitory concentration of […] by CLSI broth microdilution method; set-up: scale not given: the % may be the effect or the level left
# Klebsiella pneumoniae [13] = assay: Antibacterial activity against Klebsiella pneumoniae assessed as percent cumulative susceptible isolates at minimum inhibitory concentration of 64 ug/ml by CLSI broth microdilution method; set-up: scale not given: the % may be the effect or the level left
# [14] = test system: Staphylococcus epidermidis; assay: Antibacterial activity against methicillin-susceptible Staphylococcus epidermidis assessed as percent cumulative susceptible isolates at minimum inhibitory concentration of 0.5 ug/ml by CLSI broth microdilution method; set-up: scale not given: the % may be the effect or the level left
# Staphylococcus aureus [15] = assay: Antibacterial activity against hospital-associated methicillin-resistant Staphylococcus aureus assessed as percent cumulative susceptible isolates at minimum inhibitory concentration of 0.5 ug/ml by CLSI broth microdilution method; set-up: scale not given: the % may be the effect or the level left
# Staphylococcus aureus [16] = assay: Antibacterial activity against methicillin-resistant Staphylococcus aureus assessed as percent cumulative susceptible isolates at minimum inhibitory concentration of 0.06 ug/ml by CLSI broth microdilution method; set-up: scale not given: the % may be the effect or the level left
# Staphylococcus aureus [17] = assay: Antibacterial activity against methicillin-resistant Staphylococcus aureus assessed as percent cumulative susceptible isolates at minimum inhibitory concentration of 0.03 ug/ml by CLSI broth microdilution method; set-up: scale not given: the % may be the effect or the level left; method in brief: as §1
# Staphylococcus aureus [18] = assay: Antibacterial activity against non-levofloxacin susceptible Staphylococcus aureus assessed as percent cumulative susceptible isolates at minimum inhibitory concentration of 8 ug/ml by CLSI broth microdilution method; set-up: scale not given: the % may be the effect or the level left
# Staphylococcus aureus [19] = assay: Antibacterial activity against methicillin-resistant Staphylococcus aureus assessed as percent cumulative susceptible isolates at minimum inhibitory concentration of […] by CLSI broth microdilution method; set-up: scale not given: the % may be the effect or the level left
# [20] = Ratio of fAUC (0 to 24 hrs) in in vitro PK/PD model at 750 mg to MIC for community-associated methicillin-resistant Staphylococcus aureus
# Escherichia coli [21] = assay: Antibacterial activity against Escherichia coli assessed as percent cumulative susceptible isolates at minimum inhibitory concentration of 128 ug/ml by CLSI broth microdilution method; set-up: scale not given: the % may be the effect or the level left
# Klebsiella pneumoniae [22] = assay: Antibacterial activity against Klebsiella pneumoniae assessed as percent cumulative susceptible isolates at minimum inhibitory concentration of 128 ug/ml by CLSI broth microdilution method; set-up: scale not given: the % may be the effect or the level left
# Proteus mirabilis [23] = assay: Antibacterial activity against Proteus mirabilis assessed as percent cumulative susceptible isolates at minimum inhibitory concentration of 64 ug/ml by CLSI broth microdilution method; set-up: scale not given: the % may be the effect or the level left
# Staphylococcus aureus [24] = assay: Antibacterial activity against methicillin-susceptible Staphylococcus aureus by CLSI M7-A7 broth microdilution method; method in brief: as §2
# Staphylococcus aureus [25] = assay: Antibacterial activity against non-levofloxacin susceptible Staphylococcus aureus assessed as percent cumulative susceptible isolates at minimum inhibitory concentration of 4 ug/ml by CLSI broth microdilution method; set-up: scale not given: the % may be the effect or the level left
# Proteus mirabilis [26] = assay: Antibacterial activity against Proteus mirabilis assessed as percent cumulative susceptible isolates at minimum inhibitory concentration of >=[…] by CLSI broth microdilution method; set-up: scale not given: the % may be the effect or the level left
# Escherichia coli [27] = assay: Antibacterial activity against Escherichia coli assessed as percent cumulative susceptible isolates at minimum inhibitory concentration of 2 ug/ml by CLSI broth microdilution method; set-up: scale not given: the % may be the effect or the level left
# Staphylococcus aureus [28] = assay: Antibacterial activity against methicillin-susceptible Staphylococcus aureus assessed as percent cumulative susceptible isolates at minimum inhibitory concentration of 2 ug/ml by CLSI broth microdilution method; set-up: scale not given: the % may be the effect or the level left
# Staphylococcus aureus [29] = assay: Antibacterial activity against non-levofloxacin susceptible Staphylococcus aureus assessed as percent cumulative susceptible isolates at minimum inhibitory concentration of 32 ug/ml by CLSI broth microdilution method; set-up: scale not given: the % may be the effect or the level left
# Staphylococcus aureus [30] = assay: Antibacterial activity against community-associated methicillin-resistant Staphylococcus aureus by CLSI M7-A7 broth microdilution method; method in brief: as §1
# Staphylococcus aureus [31] = assay: Antibacterial activity against methicillin-susceptible Staphylococcus aureus assessed as percent cumulative susceptible isolates at minimum inhibitory concentration of 0.03 ug/ml by CLSI broth microdilution method; set-up: scale not given: the % may be the effect or the level left
# [32] = Ratio of fAUC (0 to 24 hrs) in in vitro PK/PD model at 750 mg to MIC for Staphylococcus aureus
# Pseudomonas aeruginosa = assay: Antibacterial activity against Pseudomonas aeruginosa assessed as percent cumulative susceptible isolates at minimum inhibitory concentration of 256 ug/ml by CLSI broth microdilution method; set-up: scale not given: the % may be the effect or the level left
# [33] = Ratio of fAUC (0 to 24 hrs) in in vitro PK/PD model at 750 mg to MIC for Streptococcus pneumoniae
# Escherichia coli [34] = assay: Antibacterial activity against Escherichia coli assessed as percent cumulative susceptible isolates at minimum inhibitory concentration of <=[…] by CLSI broth microdilution method; set-up: scale not given: the % may be the effect or the level left
smiles,measurement,setting,value
C[C@H]1COc2c(N3CCN(C)CC3)c(F)cc3c(=O)c(C(=O)O)cn1c23.C[C@H]1COc2c(N3CCN(C)CC3)c(F)cc3c(=O)c(C(=O)O)cn1c23.O [LEVOFLOXACIN],Activity,Staphylococcus aureus [1],22.8%
same,Activity,Streptococcus pneumoniae [2],100%
same,Activity,Proteus mirabilis [3],97%
same,Activity,Streptococcus pneumoniae [4],99.4%
same,Activity,Streptococcus pneumoniae [5],96.3%
same,Activity,Streptococcus pneumoniae [6],90.6%
same,Activity,Streptococcus pneumoniae [7],53.1%
COc1c(N2C[C@@H](C)C[C@H](N)C2)ccc2c(=O)c(C(=O)O)cn(C3CC3)c12 [NEMONOXACIN],MIC90,Streptococcus pneumoniae [8],0.015 µg/mL
same,Activity,Staphylococcus aureus [9],24.4%
same,MIC,Staphylococcus aureus [10],≥ 4 µg/mL
same,Activity,[11],11.1%
same,Activity,Klebsiella pneumoniae [12],1%
same,Activity,Enterococcus faecium,28.9%
same,Activity,Klebsiella pneumoniae [13],98.5%
same,Activity,[14],93%
same,Activity,Staphylococcus aureus [15],5.1%
same,Activity,Staphylococcus aureus [16],6.3%
same,Activity,Staphylococcus aureus [17],6.3%
same,Activity,Staphylococcus aureus [18],76.2%
same,Activity,Staphylococcus aureus [19],4.7%
same,RatioAUC/MIC,[20],98
same,Activity,Escherichia coli [21],99.3%
same,Activity,Klebsiella pneumoniae [22],100%
same,Activity,Proteus mirabilis [23],97%
same,MIC90,Staphylococcus aureus [24],0.12 µg/mL
same,Activity,Staphylococcus aureus [25],67.3%
same,Activity,Proteus mirabilis [26],100%
same,Activity,Escherichia coli [27],75.5%
same,Activity,Staphylococcus aureus [28],96%
same,Activity,Staphylococcus aureus [29],98%
same,MIC50,Staphylococcus aureus [30],0.25 µg/mL
same,MIC90,Staphylococcus aureus [30],0.5 µg/mL
same,Activity,Staphylococcus aureus [31],71.9%
same,RatioAUC/MIC,[32],393
same,Activity,Pseudomonas aeruginosa,99.3%
same,RatioAUC/MIC,[33],> 393
same,Activity,Escherichia coli [34],0.2%
